Assay outcomes: PubChem BioAssay, several laboratories
This is a sample that favours compounds with a hit; in the whole collection about 3.5% have one here.
PAFAH2 inh: inhibitors of human PAFAH2. inhibition, % at 3.39 µM. hit rate 0.99% among 340,000. recombinant PAFAH2, FP-rhodamine activity probe, fluorescence polarization. AID 492956. Q99487;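 active = inhibition above the mean over all tested compounds plus 3 SD, cut at about 30% in these data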;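 note: inhibitors block probe labeling of enzyme so polarization drops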
Apaf1 inhib: human Apaf-1 inhibition; reconstituted apoptosome caspase-3 activity, DEVD-Rh110 fluorescence; inhibition, % at 20 µM; hit rate 0.71% among 330,000; O14727; active = inhibition of at least 40% at 20 µM
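System: reconstituted apoptosome with Apaf-1, cytochrome c, caspase-9, procaspase-3, dATP; Signal: Rh110 fluorescence intensity; Schedule: 30 min compound preincubation, 50 min activation, room temperature; Reagent: cytochrome c trigger plus (Z-DEVD)2-Rh110 caspase-3 substrate.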
PREPL inhibitor: human PREPL enzyme inhibition; recombinant PREPL, fluorescence polarization activity-based probe; inhibition, % at 5.96 µM; hit rate 0.68% among 320,000; Q4J6C6; in the data active = inhibition above about 43%
pPAFAH FP inh: inhibitors of human plasma PAF acetylhydrolase (pPAFAH); Q13093; recombinant pPAFAH, FP-rhodamine probe fluorescence polarization; AID 463082; inhibition, % at 3.39 µM; hit rate 1.5% among 330,000;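 active = inhibition above the mean inhibition across the screen plus 3 SD, cut at about 25% in these data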;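 note: inhibitors block binding of the rhodamine activity-based probe so polarization drops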
PAFAH1B2 FP inh: blocks human PAF acetylhydrolase 1b catalytic subunit 2. hit rate 1.2% among 340,000. recombinant PAFAH1B2, FP-rhodamine activity probe, fluorescence polarization. inhibition, % at 3.39 µM. P68402. AID 492953;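 active = inhibition above the mean of all tested compounds plus 3 SD, cut at about 24% in these data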
PAFAH1B3 FP inh: inhibitors of human PAFAH1B3; recombinant PAFAH1B3, FP-rhodamine probe, fluorescence polarization; inhibition, % at 3.39 µM; hit rate 0.28% among 340,000; AID 492972;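 active = inhibition above the screen-wide average of all tested compounds plus 3 SD, cut at about 25% in these data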
Of the large screens only hits and unclear results are named; the others gave an inactive call.

O=P(N1CCCCC1)(N1CCCCC1)C(Cl)(Cl)Cl	none
Nc1ccc(C2(c3ccc(N)cc3)CCCCC2)cc1	PAFAH1B2 FP inh 38
CCn1nc(-c2cccs2)nc2c(=O)n(C)c(=O)nc1-2	PAFAH2 inh 56, PAFAH1B2 FP inh 47, PAFAH1B3 FP inh 74 (no result: Apaf1 inhib, PREPL inhibitor, pPAFAH FP inh)
O=C1NC(=S)NC(=O)C1=Cc1ccc2c(c1)CCN2CCCCl	pPAFAH FP inh 29 (no result: PAFAH2 inh, PAFAH1B2 FP inh, PAFAH1B3 FP inh)
COC(=O)C1=C(c2cccc(OCc3ccccc3)c2)C[C@@H]2CC[C@H]1N2C(=O)NCCOc1ccc(OC)cc1	none
COc1cc(C=C2C(=O)NC(=O)NC2=O)ccc1OCc1ccc([N+](=O)[O-])cc1	PAFAH1B2 FP inh 26 (no result: Apaf1 inhib, PREPL inhibitor, pPAFAH FP inh)
OC1/C(=C/c2ccc(F)cc2)N2CCC1CC2 (configuration not stated)	none
CCOCCCn1c(N)c(C(=O)Nc2sc3c(c2C(=O)OC)CCCC3)c2nc3ccccc3nc21	PAFAH2 inh 35.5, PAFAH1B2 FP inh 31.1, PAFAH1B3 FP inh 51.9
C=C1[C@H]2C[C@H]3[C@H]4N5C[C@]6(C)CCC[C@]47[C@H]([C@H]2O)[C@]3(C[C@]5(O)[C@H]67)[C@@H]1O	none
CC(C)C(=O)Nc1ccc(S(=O)(=O)N2CC3CC(C2)c2cccc(=O)n2C3)cc1 (configuration not stated)	none
C[C@]12CCC3C(CC[C@H]4C[C@H](O)CC[C@]34C)C1[C@@H](O)[C@@H](O)[C@@H]2O (some centres not stated)	none
O=C1NC(=O)N(Cc2ccc(F)cc2)C(=O)/C1=C\c1ccc([N+](=O)[O-])s1	PAFAH2 inh 56, pPAFAH FP inh 26, PAFAH1B2 FP inh 34
O=c1[nH]c(=S)n(Cc2ccc(F)cc2)c(O)c1/C=N/N1CCCCC1	PAFAH1B2 FP inh 32
Nc1ccc(Br)cc1	none (no result: Apaf1 inhib, PREPL inhibitor, pPAFAH FP inh)
Cc1ccc2c(c1)cc1c(=O)n(CC(=O)N3CCC4(CC3)OCCO4)nc(C)n12	pPAFAH FP inh 25.6
COc1cc2c(cc1OC)-c1c(OC)c(OC)cc3c1C(C2)N(C)CC3 (configuration not stated)	Apaf1 inhib 95.1
COc1c2c(cc3c1OCO3)CCN(C)C2	none
O=c1[nH]c(=O)n(Cc2ccc(F)cc2)c(O)c1C=NCCN1CCCCC1	none
COC1=CC2C3Cc4ccc(OC)c(O)c4C2(CCN3C)CC1=O (configuration not stated)	none (no result: Apaf1 inhib)
Cc1ccccc1N1C(=O)NC(=O)/C(=C\c2ccc3c(c2)CCCN3Cc2ccccc2)C1=O	none
COc1ccc(CNCCc2ccccc2F)c(OC)c1C	none
CC(C)c1ccc(N2C(=O)NC(=O)/C(=C\C=C\c3ccco3)C2=O)cc1	pPAFAH FP inh 28.7 (no result: PAFAH2 inh, PAFAH1B2 FP inh, PAFAH1B3 FP inh)
O=C1C=Cc2ccccc2C1=O	Apaf1 inhib 62 (no result: PAFAH2 inh, PAFAH1B2 FP inh, PAFAH1B3 FP inh)
CC(C)n1c(O)c(C2c3cc(Cl)ccc3Oc3[nH]c(=O)n(C(C)C)c(=O)c32)c(=O)[nH]c1=O (configuration not stated)	PAFAH1B2 FP inh 38.8 (no result: Apaf1 inhib, PREPL inhibitor, pPAFAH FP inh)
CC1CCC(C)(NS(=O)(=O)OCC(Cl)(Cl)Cl)CC1 (configuration not stated)	pPAFAH FP inh 33, PAFAH1B2 FP inh 45
COC(=O)C1=C(c2cccc(C#N)c2)C[C@@H]2CC[C@H]1N2C(=O)NCCNC(C)=O	none
COC/C=C1\CN2C3C[C@@H]1[C@H]1COC4=Nc5cc(OC)c(OC)c(OC)c5[C@@]43C[C@@H]12	none
COc1ccc2c(c1)[nH]c1c(C)nccc12	none
CCOC(=O)c1c(NC(=O)c2c(N)n(CCCOC)c3nc4ccccc4nc23)sc2c1CCCC2	none
CC(C)C[C@H]1C(=O)N2CCCC2[C@]2(O)O[C@](NC(=O)[C@@H]3C=C4c5cccc6[nH]cc(c56)CC4N(C)C3)(C(C)C)C(=O)N12 (some centres not stated)	Apaf1 inhib 86.8, PAFAH1B3 FP inh 38.7
NC(Cc1cc(O)c(O)cc1O)C(=O)O (configuration not stated)	Apaf1 inhib 84, PREPL inhibitor 67, pPAFAH FP inh 84 (no result: PAFAH2 inh, PAFAH1B2 FP inh, PAFAH1B3 FP inh)
CC(C)(C#CC(=O)O)OOC(c1ccccc1)(c1ccccc1)c1ccccc1	pPAFAH FP inh 31
O=c1[nH]c(=S)n(Cc2ccc(F)cc2)c(O)c1C=NCC1CCCO1 (configuration not stated)	PAFAH1B2 FP inh 34
O=C(N/N=C/c1c(O)n(Cc2ccc(F)cc2)c(=O)[nH]c1=O)c1ccccc1O	pPAFAH FP inh 32, PAFAH1B2 FP inh 35
O=C1NC(=O)C(=Cc2ccc(Oc3ccc([N+](=O)[O-])cc3)cc2)C(=O)N1	Apaf1 inhib 43
NCCc1cc(O)c(O)cc1O	PAFAH2 inh 71.5, PAFAH1B2 FP inh 54.6, PAFAH1B3 FP inh 88.2 (no result: Apaf1 inhib, PREPL inhibitor, pPAFAH FP inh)
Cn1c(O)c(/C=C2\N=c3ccccc3=C2CCNC(=S)NC2CC2)c(=O)n(C)c1=O	PAFAH1B2 FP inh 56
O=C(O)c1ccc(-n2c(O)c(/C=C3\C=Nc4ccccc43)c(=O)[nH]c2=O)cc1	none
COc1ccc(Cn2c(O)c(/C=N/NC(=O)c3ccccc3O)c(=O)[nH]c2=O)cc1	pPAFAH FP inh 27
CN(C)C1(CNC(=O)c2cc(S(=O)(=O)N3CCOCC3)c(Cl)cc2Cl)CCCCC1	none
FC(F)(F)c1cccc(-n2nnnc2C2(N3CCOCC3)CCCCC2)c1	PAFAH1B2 FP inh 31
C[C@@H]1O[C@@H](O[C@@H]2C=C3CC[C@@H]4C(CC[C@]5(C)[C@@H](c6ccc(=O)oc6)CC[C@]45O)[C@@]3(C)CC2)[C@H](O)[C@H](O)[C@H]1O (some centres not stated)	none
O=C(COc1ccc(Cl)cc1)NCCc1cnc[nH]1	none (no result: PREPL inhibitor, pPAFAH FP inh)
CCOC(=O)c1c(-n2c(C)cc(C=C3C(=O)NC(=S)NC3=O)c2C)sc2c1CCCC2	pPAFAH FP inh 25
CC1=CC2OC3CC4OC(=O)C=CC=CC(C(C)O)OCC(O)C(C)CC(=O)OCC2(CC1O)C4(C)C31CO1 (configuration not stated)	none (no result: Apaf1 inhib, PREPL inhibitor, pPAFAH FP inh)
O=c1[nH]c(=O)n(-c2cccc(F)c2)c(O)c1/C=C1\C=Nc2ccccc21	PAFAH1B2 FP inh 25.4
O=C(c1ccc(CS(=O)(=O)c2ccccc2)o1)N1CCC2(CC1)OCCO2	none
COc1ccc(-n2c(/C=C/c3ccc(O)c(OC)c3)nc3ccccc3c2=O)cc1	none
COc1cccc(-n2c(/C=C/c3ccc(O)c(O)c3)nc3ccccc3c2=O)c1	pPAFAH FP inh 33.1
CC1CC(OP(O)(=S)c2ccc(N(C)C)cc2NC(=O)c2cccs2)CC(C)(C)C1 (configuration not stated)	PAFAH1B2 FP inh 40
COc1ccc(CN2C(=O)NC(=O)/C(=C/c3ccc([N+](=O)[O-])s3)C2=O)cc1	PAFAH2 inh 63, pPAFAH FP inh 31, PAFAH1B2 FP inh 33, PAFAH1B3 FP inh 46
COc1cccc(N2C(=O)NC(=O)/C(=C/c3ccc4c(c3)Cc3ccccc3-4)C2=O)c1	none
CCC(=NCCc1c[nH]c2ccccc12)c1c(O)n(C)c(=O)n(C)c1=O	none
